Screening data (PubChem BioAssay)
A selection: hits, their analogues and other compounds. The true share with any hit is near 1.2%.
PfGluPho inh: PfG6PD (Plasmodium falciparum) enzyme inhibition. PfGluPho enzyme, NADPH resazurin-diaphorase fluorescence. inhibition, % at 20 µM. hit rate 0.78% among 350,000. AID 504690;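 active = inhibition reaching at least a set limit at 20 µM in the primary screen, cut at about 59% in these data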;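 note: 0% = DMSO wells with substrate and 100% = DMSO wells lacking glucose-6-phosphate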
HKDC1 inhibitor: inhibitors of human hexokinase HKDC1. Q2TB90. recombinant HKDC1, G6PDH/diaphorase resazurin coupled fluorescence. inhibition, % at 20 µM. hit rate 0.16% among 340,000;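 active = inhibition above about 35% when tested at 20 µM, limit read from the data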;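 note: plate controls were DMSO wells with enzyme for no effect and DMSO wells lacking enzyme for full effect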
Target sequence (Q2TB90 whole entry, looked up): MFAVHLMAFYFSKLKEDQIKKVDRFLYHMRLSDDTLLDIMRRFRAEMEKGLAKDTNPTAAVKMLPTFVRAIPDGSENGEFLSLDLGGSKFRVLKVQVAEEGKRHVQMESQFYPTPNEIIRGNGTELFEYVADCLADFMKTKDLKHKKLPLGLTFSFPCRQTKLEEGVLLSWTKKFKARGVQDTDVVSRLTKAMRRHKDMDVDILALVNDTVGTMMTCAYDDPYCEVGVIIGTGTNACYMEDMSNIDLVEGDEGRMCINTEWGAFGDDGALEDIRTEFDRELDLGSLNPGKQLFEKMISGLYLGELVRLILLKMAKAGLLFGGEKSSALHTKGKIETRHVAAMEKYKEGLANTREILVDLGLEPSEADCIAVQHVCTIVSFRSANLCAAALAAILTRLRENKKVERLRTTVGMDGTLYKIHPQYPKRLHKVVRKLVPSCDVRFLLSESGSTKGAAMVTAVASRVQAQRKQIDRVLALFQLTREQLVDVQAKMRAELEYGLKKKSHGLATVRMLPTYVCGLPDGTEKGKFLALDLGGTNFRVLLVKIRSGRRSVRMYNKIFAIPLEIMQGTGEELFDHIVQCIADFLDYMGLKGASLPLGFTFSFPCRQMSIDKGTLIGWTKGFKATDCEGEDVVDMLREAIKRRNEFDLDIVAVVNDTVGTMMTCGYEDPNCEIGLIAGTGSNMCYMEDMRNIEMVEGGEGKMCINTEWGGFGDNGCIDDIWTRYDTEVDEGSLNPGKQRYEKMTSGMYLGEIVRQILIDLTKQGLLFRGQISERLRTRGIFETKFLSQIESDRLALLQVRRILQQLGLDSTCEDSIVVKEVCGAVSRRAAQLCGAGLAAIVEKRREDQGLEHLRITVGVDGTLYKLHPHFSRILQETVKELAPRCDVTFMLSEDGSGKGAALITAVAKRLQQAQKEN
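Material: recombinant HKDC1 hexokinase; Amount: HKDC1 at 5 µg/mL; Medium: Tris pH 8.0 buffer with MgCl2, Tween-20, BSA, BME; Schedule: 90 min reaction incubation at room temperature, dark; Technique: coupled resazurin fluorescence, excitation 525 nm, emission 613 nm.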
Diaphorase inh: diaphorase inhibition or chemical oxidation counter-screen | diaphorase resazurin-to-resorufin fluorescence, NADH, 16 min; bacterial (C. kluyveri) enzyme, not human | hit rate 0.69% among 190,000 | AID 1217 | inhibition, % at 20 µM;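 active = primary screen inhibition at 20 µM above a set limit, cut at about 50% in these data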;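 note: plate controls were DMSO with full reaction for no effect and wells lacking NADH for full effect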
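Assay system: diaphorase enzyme from Clostridium kluyveri. Quantity: enzyme working solution with 0.14 U/mL diaphorase. Schedule: reaction incubation of 16 min at room temperature. Technique: resorufin fluorescence, excitation 544 nm, emission 590 nm. Controls: No-NADH positive control and DMSO neutral control.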
Diaph act CS: counter-screen for diaphorase-based assays: diaphorase activators and chemical reducers | AID 1229 | activation factor at 20 µM | Diaphorase/resazurin coupled assay, resorufin fluorescence, 16 min; stronger effect = higher value; 1 = vehicle wells, 0 = NADH-free wells | hit rate 0.005% among 190,000;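 active = diaphorase activity raised at least twofold by the compound at 20 µM; inactive = activation factor below 2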
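Assay system: Purified diaphorase enzyme from Clostridium kluyveri | Amount: Enzyme 0.07 U/mL final | Dosing: Compound 20 µM once, DMSO 1% | Timing: 16 min reaction at room temperature | Detection: Fluorescence, excitation 544 nm and emission 590 nm | Evaluation: Higher resorufin formation from activation or reduction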
G6PDH counter: inhibits Leuconostoc G6PDH, flagging false hits in G6PDH-based assays | inhibition, % at 5 µM | AID 1020 | hit rate 0.12% among 200,000 | Purified L. mesenteroides G6PDH, diaphorase/resazurin coupled fluorescence, 45 min; in the data active = inhibition above about 50%
HKDC1 act conf: HKDC1 (human) activation, single-dose confirmed | shares compounds with HKDC1 inhibitor | recombinant HKDC1, G6PDH/diaphorase resazurin fluorescence; stronger effect = lower value | inhibition, % at 20 µM | hit rate 14% among 740;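 active = inhibition at or below a set negative limit, negative inhibition meaning the enzyme was activated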
Numbers without * were called inactive; / = no result given.

SMILES | PfGluPho inh | HKDC1 inhibitor | Diaphorase inh | Diaph act CS | G6PDH counter | HKDC1 act conf
O=Cc1[nH]c2ccccc2c1N(C(=O)CCl)c1ccccc1 | 9 | 35* | / | / | / | 34
Cc1nc2c3cc(F)ccc3n(Cc3ccccc3)c2s1 | 41 | -60 | 25 | 0.8 | 3 | -61*
Cc1nonc1C(=O)N/N=C/c1ccncc1 | 3 | -2 | 5 | 1 | 9 | /
O=C1/C(=C\c2ccc(-c3ccccc3[N+](=O)[O-])o2)C(c2ccccc2)=NN1c1ccccc1 | 16 | 42* | 19 | 0.8 | -4 | 3
CCc1ccccc1NC(=O)C1CCCN1C(=O)Nc1ccc(C)cc1 (configuration not stated) | -8 | -1 | / | / | / | /
C#CCOCCOCCOCCNc1nc(N2CCN(C(=O)CCCCCCCCCCNC(=O)[C@H](CCCCN)n3cc(CCCC(=O)O)nn3)CC2)nc(N2CCN(C(=O)CCCCCCCCCCNC(=O)[C@@H]([C@H](C)O)n3cc(C)nn3)CC2)n1 | 9 | 0 | / | / | / | /
CC1(C)Cc2c(C#N)c(NCc3ccco3)nc(-c3ccco3)c2CO1 | 13 | -3 | 20 | 0.8 | 2 | /
CCOC(=O)c1cnc2ccc(C(=O)OC)cc2c1NCCCN1CCOCC1 | 27 | 9 | / | / | / | /
C[C@H](CO)N1C[C@H](C)[C@@H](CN(C)S(=O)(=O)c2ccc(C#N)cc2)OCc2cn(nn2)CCCC1=O | -14 | / | / | / | / | /
CC(C)(C)Cc1c(-c2ccccc2)nc2ccc(Br)cn12 | 30 | / | / | / | / | /
C=CCN(c1ccccc1)S(=O)(=O)c1cccc(C(=O)Nc2ncccc2O)c1 | -3 | 0 | / | / | / | /
CSC1=NC(=O)/C(=C\c2cccc3ccccc23)S1 | 2 | 33 | -2 | 1 | -11 | -11
O=C1CCN(S(=O)(=O)c2cccs2)c2ccc(C(F)(F)F)cc2N1 | 21 | -11 | 2 | 1 | 11 | /
Cc1ccc(NC(=O)CN2C(=O)S/C(=C/c3ccc(-c4cc(C(=O)O)ccc4C)o3)C2=O)cc1C | 2 | 43* | 71* | 0.3 | 9 | 1
Cc1sc(-c2ccccn2)nc1OC(=O)c1ccc(Cl)c(Cl)c1 | 20 | -13 | 5 | 0.9 | 1 | /
[O-][n+]1cccc2c(Br)cc(Br)c(O)c21 | 52 | 6 | 46 | 0.5 | 34 | /
CC(C)C#Cc1ccc2c(c1)O[C@@H](CN(C)S(=O)(=O)c1cn(C)cn1)[C@@H](C)CN([C@H](C)CO)S2(=O)=O | 4 | / | / | / | / | /
Cc1ccc(Cc2c(-c3ccc(C)cc3)nc3ccc(Br)cn23)cc1 | 48 | / | / | / | / | /
CC(=O)N1c2ccc(Cl)cc2C2C=CCC2C1c1cccc2ccccc12 (configuration not stated) | 15 | 42* | 16 | 0.8 | -5 | 3
CCCC(NC(=O)Cc1c(C)c2cc3c(C)c(C)oc3c(C)c2oc1=O)C(=O)N[C@@H](Cc1ccccc1)C(=O)O (some centres not stated) | -7 | 52* | / | / | / | -19
O=C(COC(=O)C(O)c1ccccc1)NC12CC3CC(CC(C3)C1)C2 (configuration not stated) | -18 | -7 | 15 | 0.8 | -2 | /
COc1ccc(C2=NNC(=Nc3cc(S(=O)(=O)N(C)C)ccc3C)SC2)c(OC)c1 | 35 | -125 | / | / | / | -120*
Cc1csc(NC(=O)C2CC(=O)N(c3ccc(C)c(C)c3)C2)n1 (configuration not stated) | -18 | -2 | / | / | / | /
Cc1ccc(N=C2C(=S)N(c3ccc(C)cc3)C(=N)N2/N=C/c2ccc(Cl)cc2)cc1 | 31 | -119 | -6 | 1.1 | 6 | -45*
COc1ccc(/C=N/NC(=O)CCCOc2ccc(Cl)cc2Cl)cc1 | 19 | 15 | 24 | 0.8 | -2 | /
SMILES | PfGluPho inh | HKDC1 inhibitor | Diaphorase inh | Diaph act CS | G6PDH counter | HKDC1 act conf
Cc1c(Cc2ccccc2)sc(NC(=O)Cc2ccccc2)c1C(N)=O | 54 | -52 | / | / | / | -7
Cn1c2ccccc2c(=O)c2c(=O)n(-c3ccc(F)cc3)c(-c3cccs3)nc21 | 7 | 68* | / | / | / | 66
Cc1ccc(-n2c3nc(=O)[nH]c(=O)c-3cc3cc([N+](=O)[O-])ccc32)cc1C | 43 | 61* | 91* | 0.1 | -34 | 65
O=NNc1nc2ccccc2n1Cc1ccccc1 | 37 | -40 | / | / | / | -44*
CC(=O)Nc1ccc2cc3ccc(NC(C)=O)cc3nc2c1 | 24 | 43* | / | / | / | 20
CC(=O)c1ccc(NC(=O)c2ccc(-n3cnnn3)cc2)cc1 | -3 | -5 | / | / | / | /
CC(=NNC(=S)N1CCCCC1)c1cccc(C)n1 | 34 | -40 | / | / | / | -40*
CC(=O)Nc1ccc(C2=NNC(=Nc3ccc(S(=O)(=O)N4CCOCC4)cc3)SC2)cc1 | 54 | -339 | / | / | / | -234*
COc1cnn(-c2ccc(Br)cc2)c(=O)c1SCc1ccccc1 | 17 | -1 | 16 | 0.8 | -5 | /
O=C(C1=C[C@@H](c2ccc(C(F)(F)F)cc2)C[C@@H](OCc2ccc(CO)cc2)O1)N1CCOCC1 | 16 | 0 | 26 | 0.7 | 10 | /
O=C(CC(c1ccccc1)C1CCCCC1=O)c1ccccc1 (configuration not stated) | 0 | -4 | / | / | / | /
CN1CCN(C(=O)CCn2c(=S)[nH]c3ccccc3c2=O)CC1 | 1 | / | / | / | / | /
Oc1ccc(/C=N/Nc2ccnc3cc(Cl)ccc23)c(O)c1O | 53 | 37* | / | / | / | -21
Nc1ccn([C@@H]2O[C@H](CNCc3ccc(N4CCNCC4)cc3)[C@@H](O)[C@H]2O)c(=O)n1 | 7 | / | / | / | / | /
Cc1ccc(/C=C/c2nc3sc(C(=O)O)c(C)c3c(=O)[nH]2)cc1[N+](=O)[O-] | 29 | 47* | / | / | / | -27
CCCCCC(=O)Nc1cc(S(=O)(=O)O)cc2cc(S(=O)(=O)O)cc(O)c12 | 45 | 33 | / | / | / | 19
CCc1nc2c(c(=O)c3ccccc3n2C)c(=O)n1-c1ccc(F)cc1 | 53 | 48* | 74* | 0.3 | -1 | 73
O=[N+]([O-])c1ccc2nc(-c3ccccc3[N+](=O)[O-])[nH]c2c1 | 14 | -2 | 21 | 0.8 | -2 | /
O=S(=O)(Nc1ccc(NS(=O)(=O)c2ccccc2)c2ccccc12)c1ccccc1 | -17 | / | / | / | / | /
Cc1ccc(NC(=O)c2cnn(-c3ccccc3)c2C)cc1 | 30 | 1 | / | / | / | /
O=C1C=C(N2CCOCC2)c2cccc3cccc1c23 | 20 | / | / | / | / | /
CCOC(=O)C1=C(Cc2ccc(Cl)cc2)C(=O)c2ccccc2C1=O | 94* | 60* | 37 | 0.6 | 55* | 39
CCNc1nc(NCC)nc(N/N=C/c2ccc(N(C)C)cc2)n1 | -17 | -8 | -16 | 1.2 | 2 | /
O=C(CSc1ccc(-c2ccccn2)nn1)c1ccc([N+](=O)[O-])cc1 | 5 | -7 | 11 | 0.9 | 14 | /
Nc1cccc(NP(=O)(c2ccccc2)c2ccccc2)c1 | 1 | -5 | / | / | / | /
Cc1cc([N+](=O)[O-])nn1CC(=O)N/N=C/c1ccc(O)cc1O | -34 | -49 | / | / | / | -2
S=C(NNC(=S)Nc1ccccc1)Nc1ccccc1 | 8 | -13 | / | / | / | /
